In brackets after ≈: the same amount, converted by molar mass.
Tests used:
[1] = tested on: SR; assay: Antitumor activity against SR cells; assay type: functional; details: Homo sapiens
Method in brief: (§1)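 Tested in the NCI 60-human-tumour-cell-line panel at five concentrations, in 10-fold dilutions from 10^-4 to 10^-8 M. Three parameters were taken from the dose-response data, each as log10 of the molar concentration: GI50 (50% net growth inhibition), TGI (total growth inhibition) and LC50 (50% net cell death).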

[2] = tested on: A549; assay: Antitumor activity against A549 cells; assay type: functional; details: Homo sapiens
[3] = Antitumor activity against MALME 3M cells; assay type: functional; details: Homo sapiens
[4] = tested on: M14; assay: Antitumor activity against M14 cells; assay type: functional; details: Homo sapiens
[5] = tested on: SK-MEL-28; assay: Antitumor activity against SK-MEL-28 cells; assay type: functional; details: Homo sapiens
[6] = tested on: SK-MEL-5; assay: Antitumor activity against SK-MEL-5 cells; assay type: functional; details: Homo sapiens; method in brief: as §1
[7] = tested on: UACC-257; assay: Antitumor activity against UACC257 cells; assay type: functional; details: Homo sapiens; method in brief: as §1
[8] = tested on: OVCAR-3; assay: Antitumor activity against OVCAR-3 cells; assay type: functional; details: Homo sapiens
[9] = tested on: OVCAR-4; assay: Antitumor activity against OVCAR4 cells; assay type: functional; details: Homo sapiens
[10] = tested on: SK-OV-3; assay: Antitumor activity against SKOV3 cells; assay type: functional; details: Homo sapiens; method in brief: as §1
[11] = tested on: A498; assay: Antitumor activity against A498 cells; assay type: functional; details: Homo sapiens
[12] = tested on: ACHN; assay: Antitumor activity against ACHN cells; assay type: functional; details: Homo sapiens
[13] = tested on: CAKI-1; assay: Antitumor activity against CAKI1 cells; assay type: functional; details: Homo sapiens
[14] = tested on: PC-3; assay: Antitumor activity against PC3 cells; assay type: functional; details: Homo sapiens
[15] = tested on: DU-145; assay: Antitumor activity against DU145 cells; assay type: functional; details: Homo sapiens
[16] = tested on: MCF7; assay: Antitumor activity against MCF7 cells; assay type: functional; details: Homo sapiens
[17] = tested on: MDA-MB-231; assay: Antitumor activity against MDA-MB-231 cells; assay type: functional; details: Homo sapiens
[18] = tested on: Hs-578T; assay: Antitumor activity against HS578T cells; assay type: functional; details: Homo sapiens
[19] = tested on: BT-549; assay: Antitumor activity against BT549 cells; assay type: functional; details: Homo sapiens
[20] = tested on: T47D; assay: Antitumor activity against T47D cells; assay type: functional; details: Homo sapiens; method in brief: as §1
[21] = tested on: Pseudomonas aeruginosa; assay: Antibacterial activity against Pseudomonas aeruginosa MTCC 424 after 18 hrs; assay type: functional; details: MTCC 424, 18 h
Method in brief: (§2)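 Disc diffusion (Kirby–Bauer) on Mueller-Hinton agar inoculated with fresh bacteria at 1-5 × 10^4 cfu mL-1. Compounds were dissolved in DMF at a range of concentrations, and discs were placed in triplicate. Plates were incubated at 30 °C for 18 h. MIC was taken as the lowest concentration giving no visible bacterial growth on the plate.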

[22] = tested on: Staphylococcus epidermidis; assay: Antibacterial activity against Staphylococcus epidermidis MTCC 435 after 18 hrs; assay type: functional; details: MTCC 435, 18 h; method in brief: as §2
[23] = tested on: Vibrio; assay: Antibacterial activity against Vibrio species after 18 hrs; assay type: functional; method in brief: as §2
[24] = tested on: 786-0; assay: Antitumor activity against 786-0 cells; assay type: functional; details: Homo sapiens
[25] = tested on: CCRF-CEM; assay: Antitumor activity against CCRF-CEM cells; assay type: functional; details: Homo sapiens
[26] = Antitumor activity against HL60 (TB) cells; assay type: functional, HL-60(TB); details: Homo sapiens, HL-60
Method in brief: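 NCI 60-cell-line in vitro screen (leukaemia subpanel). Compound tested at five 10-fold dilutions from 10^-4 to 10^-8 M. Dose-response parameters: GI50 (concentration giving 50% net growth inhibition), TGI (total growth inhibition) and LC50 (50% net cell death), each reported as log10 of molar concentration.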

[27] = tested on: MOLT-4; assay: Antitumor activity against MOLT4 cells; assay type: functional; details: Homo sapiens
[28] = tested on: HOP-62; assay: Antitumor activity against HOP62 cells; assay type: functional; details: Homo sapiens
[29] = tested on: HOP-92; assay: Antitumor activity against HOP92 cells; assay type: functional; details: Homo sapiens
[30] = tested on: NCI-H226; assay: Antitumor activity against NCI-H226 cells; assay type: functional; details: Homo sapiens
[31] = Antitumor activity against NCI-H322 cells; assay type: functional; details: Homo sapiens
[32] = tested on: NCI-H460; assay: Antitumor activity against NCI-H460 cells; assay type: functional; details: Homo sapiens
[33] = tested on: HCC 2998; assay: Antitumor activity against HCC2998 cells; assay type: functional; details: Homo sapiens
[34] = tested on: HCT-116; assay: Antitumor activity against HCT116 cells; assay type: functional; details: Homo sapiens
[35] = tested on: HT-29; assay: Antitumor activity against HT29 cells; assay type: functional; details: Homo sapiens
[36] = tested on: KM12; assay: Antitumor activity against KM12 cells; assay type: functional; details: Homo sapiens
[37] = tested on: SF-295; assay: Antitumor activity against SF295 cells; assay type: functional; details: Homo sapiens
[38] = tested on: SF-539; assay: Antitumor activity against SF539 cells; assay type: functional; details: Homo sapiens
[39] = tested on: SNB-19; assay: Antitumor activity against SNB19 cells; assay type: functional; details: Homo sapiens; method in brief: as §1
[40] = tested on: U-251; assay: Antitumor activity against U251 cells; assay type: functional; details: Homo sapiens; method in brief: as §1
[41] = read-out: Log LC50 (the source's name) (converted)

What does the source list for `O=C(NNS(=O)(=O)c1ccc(Cl)cc1Cl)c1cccnc1Nc1ccc(Cl)cc1`?
GI50 [1]: 14.8 µM; LC50 [1]: 97.7 µM; TGI ([1]; read-out: Log TGI (converted)): 38 µM; GI50 [2]: 24.5 µM; LC50 [2]: > 100 µM; TGI ([2]; read-out: Log TGI (converted)): 70.8 µM; GI50 [3]: 34.7 µM; CC50 [3, 41]: > 100 µM; TGI ([3]; read-out: Log TGI (converted)): 34.7 µM; GI50 [4]: 19.1 µM; LC50 [4]: 79.4 µM; TGI ([4]; read-out: Log TGI (converted)): 38.9 µM; GI50 [5]: 35.5 µM; LC50 [5]: > 100 µM; TGI ([5]; read-out: Log TGI (converted)): > 100 µM; GI50 [6]: 14.1 µM; LC50 [6]: 61.7 µM; TGI ([6]; read-out: Log TGI (converted)): 29.5 µM; GI50 [7]: 22.9 µM; LC50 [7]: > 100 µM; TGI ([7]; read-out: Log TGI (converted)): 60.3 µM; GI50 [8]: 20.4 µM; CC50 [8, 41]: > 100 µM; TGI ([8]; read-out: Log TGI (converted)): > 100 µM; GI50 [9]: 28.8 µM; LC50 (lethal concentration, 50%) [9]: > 100 µM; TGI ([9]; read-out: Log TGI (converted)): > 100 µM; GI50 [10]: 17 µM; CC50 [10, 41]: > 100 µM; TGI ([10]; read-out: Log TGI (converted)): 52.5 µM; GI50 [11]: 25.1 µM; LC50 [11]: 91.2 µM; TGI ([11]; read-out: Log TGI (converted)): 47.9 µM; GI50 [12]: 29.5 µM; LC50 [12]: > 100 µM; TGI ([12]; read-out: Log TGI (converted)): 93.3 µM; GI50 [13]: 20 µM; LC50 [13]: > 100 µM; TGI ([13]; read-out: Log TGI (converted)): 58.9 µM; GI50 [14]: 23.4 µM; LC50 [14]: > 100 µM; TGI ([14]; read-out: Log TGI (converted)): 81.3 µM; GI50 [15]: 41.7 µM; LC50 [15]: > 100 µM; TGI ([15]; read-out: Log TGI (converted)): > 100 µM; GI50 [16]: 35.5 µM; LC50 [16]: > 100 µM; TGI ([16]; read-out: Log TGI (converted)): > 100 µM; GI50 [17]: 19.1 µM; LC50 [17]: > 100 µM; TGI ([17]; read-out: Log TGI (converted)): 50.1 µM; GI50 [18]: 17.8 µM; CC50 [18, 41]: 97.7 µM; TGI ([18]; read-out: Log TGI (converted)): 41.7 µM; GI50 [19]: 16.6 µM; LC50 [19]: 72.4 µM; TGI ([19]; read-out: Log TGI (converted)): 34.7 µM; GI50 [20]: 10.7 µM; CC50 [20, 41]: > 100 µM; TGI ([20]; read-out: Log TGI (converted)): 51.3 µM; MIC [21]: > 25 µg/mL; MIC [22]: 17 µg/mL (≈ 36 µM); MIC [23]: 14 µg/mL (≈ 29.7 µM); GI50 [24]: 19.5 µM; LC50 (lethal concentration, 50%) [24]: > 100 µM; TGI ([24]; read-out: Log TGI (converted)): 49 µM; LC50 [25]: > 100 µM; GI50 ([25]; read-out: GI50): 6.62 µM; TGI ([25]; read-out: Log TGI (converted)): > 100 µM; GI50 ([25]; read-out: pGI50 (converted)): 6.61 µM; GI50 [26]: 24 µM; LC50 [26]: 83.2 µM; TGI ([26]; read-out: Log TGI (converted)): 44.7 µM; GI50 [27]: 19.5 µM; LC50 [27]: > 100 µM; TGI ([27]; read-out: Log TGI (converted)): 57.5 µM; GI50 [28]: 16.6 µM; CC50 [28, 41]: 85.1 µM; TGI ([28]; read-out: Log TGI (converted)): 38 µM; GI50 [29]: 14.8 µM; CC50 [29, 41]: > 100 µM; TGI ([29]; read-out: Log TGI (converted)): 40.7 µM; GI50 [30]: 24 µM; CC50 [30, 41]: > 100 µM; TGI ([30]; read-out: Log TGI (converted)): 58.9 µM; GI50 [31]: 14.8 µM; CC50 [31, 41]: > 100 µM; TGI ([31]; read-out: Log TGI (converted)): 40.7 µM; GI50 [32]: 35.5 µM; LC50 [32]: > 100 µM; TGI ([32]; read-out: Log TGI (converted)): 100 µM; GI50 [33]: 13.5 µM; LC50 [33]: 61.7 µM; TGI ([33]; read-out: Log TGI (converted)): 28.8 µM; GI50 [34]: 15.5 µM; LC50 [34]: 53.7 µM; TGI ([34]; read-out: Log TGI (converted)): 28.8 µM; GI50 [35]: 22.9 µM; LC50 [35]: > 100 µM; TGI ([35]; read-out: Log TGI (converted)): 53.7 µM; GI50 [36]: 13.8 µM; CC50 [36, 41]: 58.9 µM; TGI ([36]; read-out: Log TGI (converted)): 28.8 µM; GI50 [37]: 30.2 µM; CC50 [37, 41]: > 100 µM; TGI ([37]; read-out: Log TGI (converted)): 77.6 µM; GI50 [38]: 19.1 µM; LC50 [38]: > 100 µM; TGI ([38]; read-out: Log TGI (converted)): 44.7 µM; GI50 [39]: 26.9 µM; CC50 [39, 41]: > 100 µM; TGI ([39]; read-out: Log TGI (converted)): 100 µM; GI50 [40]: 34.7 µM; LC50 [40]: > 100 µM; TGI ([40]; read-out: Log TGI (converted)): 100 µM
